From ChEMBL document CHEMBL1145483, “A Candida albicans petite mutant strain with uncoupled oxidative phosphorylation overexpresses MDR1 and has diminished susceptibility to fluconazole and voriconazole” (2007)
≈ marks a conversion by molar mass, not a printed value.

Columns and labels:
Format in all cases: functional
[1] = tested on: Candida albicans; assay: Antimicrobial activity against Candida albicans SC5314 after 24 hrs by broth macrodilution method; conditions: SC5314, 24 h
How it was run: (§1)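 MICs were determined by standard broth macrodilution following the NCCLS M27-A yeast reference method, with readings at 24 h and 48 h. Strains were parental SC5314 and P5, a petite mutant with uncoupled oxidative phosphorylation recovered from SC5314 after serial passage through mouse spleens.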

[2] = tested on: Candida albicans; assay: Antimicrobial activity against Candida albicans P5 after 24 hrs by broth macrodilution method; conditions: P5, 24 h; how it was run: as §1
[3] = tested on: Candida albicans; assay: Antimicrobial activity against Candida albicans SC5314 after 48 hrs by broth macrodilution method; conditions: SC5314, 48 h; how it was run: as §1
[4] = tested on: Candida albicans; assay: Antimicrobial activity against Candida albicans P5 after 48 hrs by broth macrodilution method; conditions: P5, 48 h; how it was run: as §1
[5] = tested on: Candida albicans; assay: Ratio of MIC for Candida albicans P5 mutant to MIC for Candida albicans SC5314
How it was run: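 The ratio is the P5 MIC divided by the SC5314 MIC, with both MICs obtained by standard broth macrodilution (NCCLS M27-A yeast reference method) and read at 24 h and 48 h. P5 is a petite mutant of SC5314 with uncoupled oxidative phosphorylation.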

| Structure (SMILES) | MIC [1] [µg/mL] | MIC [2] [µg/mL] | MIC [3] [µg/mL] | MIC [4] [µg/mL] | Ratio [5] |
| --- | --- | --- | --- | --- | --- |
| OC(Cn1cncn1)(Cn1cncn1)c1ccc(F)cc1F [FLUCONAZOLE] | 0.125 (≈ 0.408 µM) | 1 (≈ 3.27 µM) | 0.125 (≈ 0.408 µM) | 1 (≈ 3.27 µM) | 8 |
| C/C=C/C/C=C/CCC(=O)[C@H]1O[C@H]1C(N)=O [CERULENIN] | 2 (≈ 8.96 µM) | 4 (≈ 17.9 µM) | 2 (≈ 8.96 µM) | 8 (≈ 35.8 µM) |  |
| C[C@H]1CCC/C=C/[C@@H]2C[C@H](O)C[C@H]2[C@H](O)/C=C/C(=O)O1 [BREFELDIN A] | 4 (≈ 14.3 µM) | 16 (≈ 57.1 µM) | 8 (≈ 28.5 µM) | 32 (≈ 114 µM) |  |
| CCC(C)n1ncn(-c2ccc(N3CCN(c4ccc(OC[C@H]5CO[C@](Cn6cncn6)(c6ccc(Cl)cc6Cl)O5)cc4)CC3)cc2)c1=O (stereo not given in full) [ITRACONAZOLE] | 0.016 (≈ 0.0227 µM) | 0.016 (≈ 0.0227 µM) | 0.016 (≈ 0.0227 µM) | 0.016 (≈ 0.0227 µM) |  |
| CC/N=c1\cc2oc3cc(NCC)c(C)cc3c(-c3ccccc3C(=O)OCC)c-2cc1C.Cl [RHODAMINE 6G HYDROCHLORIDE] | 8 | 8 | 8 | 8 |  |
| C[C@@H]1C[C@@H]([C@H](O)CC2CC(=O)NC(=O)C2)C(=O)[C@@H](C)C1 [CYCLOHEXIMIDE] | 400 (≈ 1420 µM) | 400 (≈ 1420 µM) | 400 (≈ 1420 µM) | 800 (≈ 2840 µM) |  |
| CC(=O)N1CCN(c2ccc(OC[C@H]3CO[C@](Cn4ccnc4)(c4ccc(Cl)cc4Cl)O3)cc2)CC1 [KETOCONAZOLE] | 0.064 (≈ 0.12 µM) | 0.064 (≈ 0.12 µM) | 0.064 (≈ 0.12 µM) | 0.064 (≈ 0.12 µM) |  |
| C[C@@H]1[C@H](O)[C@@H](C)/C=C/C=C/C=C/C=C/C=C/C=C/C=C/[C@H](O[C@@H]2O[C@H](C)[C@@H](O)[C@H](N)[C@@H]2O)C[C@@H]2O[C@](O)(C[C@@H](O)C[C@@H](O)[C@H](O)CC[C@@H](O)C[C@@H](O)CC(=O)O[C@H]1C)C[C@H](O)[C@H]2C(=O)O [AMPHOTERICIN B] | 0.06 (≈ 0.0649 µM) | 0.06 (≈ 0.0649 µM) | 0.125 (≈ 0.135 µM) | 0.125 (≈ 0.135 µM) |  |
| CCCCNC(=O)n1c(NC(=O)OC)nc2ccccc21 [BENOMYL] | 20 (≈ 68.9 µM) | 20 (≈ 68.9 µM) | 20 (≈ 68.9 µM) | 20 (≈ 68.9 µM) |  |
| C[C@@H](c1ncncc1F)[C@](O)(Cn1cncn1)c1ccc(F)cc1F [VORICONAZOLE] | 0.004 (≈ 0.0115 µM) | 0.032 (≈ 0.0916 µM) | 0.004 (≈ 0.0115 µM) | 0.032 (≈ 0.0916 µM) | 8 |
| CN(C)c1ccc(C(=C2C=CC(=[N+](C)C)C=C2)c2ccc(N(C)C)cc2)cc1.[Cl-] [GENTIAN VIOLET] | 0.2 | 0.2 | 0.4 | 0.4 |  |
| Cc1cc(C)nc(NC(=O)NS(=O)(=O)c2ccccc2C(=O)O)n1 [SULFOMETURON] | 10 (≈ 28.5 µM) | 10 (≈ 28.5 µM) | 10 (≈ 28.5 µM) | 10 (≈ 28.5 µM) |  |
